Assays:
[1] = system: Candida albicans; assay: Antifungal activity against Candida albicans ATCC 90028 assessed as inhibition of metabolic activity at 10 ug/ml after 48 hrs in presence of 2.5 ug/ml fluconazol by XTT assay relative to control; assay type: functional; settings: values are per cent of control
How it was run: (§1)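 C. albicans ATCC 90028 in checkerboard: fluconazole serial dilutions (80-1.25 µg/mL) crossed with tetrazole (80-1.25 µg/mL final), M27-A3 inoculum in RPMI 1640, 35°C for 48 h. Metabolic activity measured by XTT reduction, read at 475 nm (660 nm reference). Activity expressed relative to untreated growth control absorbance.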

[2] = system: Candida albicans; assay: Antifungal activity against Candida albicans ATCC 90028 assessed as metabolic activity at 80 ug/ml after 48 hrs in presence of 40 ug/ml fluconazol by XTT assay relative to control
[3] = system: Candida albicans; assay: Synergistic antifungal activity against Candida albicans ATCC 90028 at 20 ug/ml after 48 hrs in presence of 10 ug/ml fluconazol by checkerboard assay relative to control; assay type: functional
How it was run: (§2)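 Checkerboard in C. albicans ATCC 90028, inoculum prepared per CLSI M27-A3 in RPMI. Fluconazole serially diluted 80-1.25 µg/mL across the plate against the partner compound at 80-1.25 µg/mL final. Incubated 48 h at 35°C. Metabolic activity read by XTT reduction at 475 nm (660 nm reference), given as % of the untreated growth control.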

[4] = system: Candida albicans; assay: Antifungal activity against Candida albicans ATCC 90028 assessed as metabolic activity at 80 ug/ml after 48 hrs in presence of 10 ug/ml fluconazol by XTT assay relative to control
[5] = system: Candida albicans; assay: Synergistic antifungal activity against Candida albicans ATCC 90028 at 2.5 ug/ml after 48 hrs in presence of 5 ug/ml fluconazol by checkerboard assay relative to control; assay type: functional
How it was run: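 Checkerboard microdilution (M27-A3) on C. albicans ATCC 90028 in RPMI 1640: fluconazole (80-1.25 µg/mL) crossed with tetrazole (80-1.25 µg/mL final), incubated at 35°C for 48 h. Growth by OD405 at 18 and 48 h, endpoint taken as 100% inhibition. FIC index = sum of the two agents' FICs; <1 synergism, >1 antagonism.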

[6] = system: Candida albicans; assay: Antifungal activity against Candida albicans ATCC 90028 assessed as inhibition of metabolic activity at 1.25 ug/ml after 48 hrs in presence of 20 ug/ml fluconazol by XTT assay relative to control; assay type: functional; settings: values are per cent of control
How it was run: (§3)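 Checkerboard against strain ATCC 90028, inoculum per M27-A3: fluconazole 80-1.25 µg/mL on one axis, tetrazole 80-1.25 µg/mL on the other. Plates at 35°C for 48 h, then XTT metabolic reduction read at 475 nm (660 nm reference). Activity is the drop in mean absorbance against untreated growth control. FICs and their summed FIC index are taken at 50% reduction in metabolic activity.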

[7] = system: Candida albicans; assay: Synergistic antifungal activity against Candida albicans ATCC 90028 at 5 ug/ml after 48 hrs in presence of 1.25 ug/ml fluconazol by checkerboard assay relative to control; assay type: functional; how it was run: as §2
[8] = system: Candida albicans; assay: Antifungal activity against Candida albicans ATCC 90028 assessed as metabolic activity at 80 ug/ml after 48 hrs in presence of 80 ug/ml fluconazol by XTT assay relative to control; settings: ATCC 90028, 48 h
[9] = system: Candida albicans; assay: Antifungal activity against Candida albicans ATCC 90028 assessed as metabolic activity at 40 ug/ml after 48 hrs in presence of 20 ug/ml fluconazol by XTT assay relative to control
[10] = system: Candida albicans; assay: Antifungal activity against Candida albicans ATCC 90028 assessed as inhibition of metabolic activity at 5 ug/ml after 48 hrs in presence of 80 ug/ml fluconazol by XTT assay relative to control; assay type: functional; settings: values are per cent of control; how it was run: as §3
[11] = system: Candida albicans; assay: Antifungal activity against Candida albicans ATCC 90028 assessed as inhibition of metabolic activity at 5 ug/ml after 48 hrs in presence of 20 ug/ml fluconazol by XTT assay relative to control; assay type: functional; settings: values are per cent of control; how it was run: as §3
[12] = system: Candida albicans; assay: Antifungal activity against Candida albicans ATCC 90028 assessed as metabolic activity at 20 ug/ml after 48 hrs in presence of 2.5 ug/ml fluconazol by XTT assay relative to control
[13] = system: Candida albicans; assay: Synergistic antifungal activity against Candida albicans ATCC 90028 at 10 ug/ml after 48 hrs in presence of 40 ug/ml fluconazol by checkerboard assay relative to control; assay type: functional
How it was run: (§4)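 Checkerboard per M27-A3 against ATCC 90028: fluconazole at 80–1.25 µg/mL horizontally and partner compound at 80–1.25 µg/mL vertically, 100 µL yeast inoculum per well, 35°C for 48 h. After 48 h, metabolic activity was measured by XTT reduction at 475 nm (660 nm reference) relative to untreated growth control. FIC index is the sum of the FICs; <1 was defined as synergism and >1 as antagonism.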

[14] = system: Candida albicans; assay: Synergistic antifungal activity against Candida albicans ATCC 90028 assessed as fluconazol FIC at 1.25 to 80 ug/ml after 48 hrs by checkerboard assay; assay type: functional; how it was run: as §4
[15] = system: Candida albicans; assay: Synergistic antifungal activity against Candida albicans ATCC 90028 at 80 ug/ml after 48 hrs in presence of 20 ug/ml fluconazol by checkerboard assay relative to control; assay type: functional; how it was run: as §2
[16] = system: Candida albicans; assay: Antifungal activity against Candida albicans ATCC 90028 assessed as metabolic activity at 40 ug/ml after 48 hrs in presence of 5 ug/ml fluconazol by XTT assay relative to control
[17] = system: Candida albicans; assay: Antifungal activity against Candida albicans ATCC 90028 assessed as metabolic activity at 20 ug/ml after 48 hrs in presence of 1.25 ug/ml fluconazol by XTT assay relative to control
[18] = system: Candida albicans; assay: Antifungal activity against Candida albicans ATCC 90028 assessed as metabolic activity at 80 ug/ml after 48 hrs in presence of 5 ug/ml fluconazol by XTT assay relative to control
[19] = system: Candida albicans; assay: Antifungal activity against Candida albicans ATCC 90028 assessed as inhibition of metabolic activity at 2.5 ug/ml after 48 hrs in presence of 1.25 ug/ml fluconazol by XTT assay relative to control; assay type: functional; settings: values are per cent of control; how it was run: as §1
[20] = system: Candida albicans; assay: Antifungal activity against Candida albicans ATCC 90028 assessed as metabolic activity at 20 ug/ml after 48 hrs in presence of 20 ug/ml fluconazol by XTT assay relative to control; settings: ATCC 90028, 48 h
[21] = system: Candida albicans; assay: Synergistic antifungal activity against Candida albicans ATCC 90028 at 10 ug/ml after 48 hrs in presence of 1.25 ug/ml fluconazol by checkerboard assay relative to control; assay type: functional; how it was run: as §4
[22] = system: Candida albicans; assay: Antifungal activity against Candida albicans ATCC 90028 after 48 hrs in presence of fluconazol by XTT assay; assay type: functional; settings: ATCC 90028, 48 h; how it was run: as §3

| SMILES | residual activity [1] | Metabolic activity [2] | growth inhibition (GI) [3] | Metabolic activity [4] | growth inhibition (GI) [5] | residual activity [6] | growth inhibition (GI) [7] | Metabolic activity at 80 µg/mL [8] | Metabolic activity [9] | residual activity [10] | residual activity [11] | Metabolic activity [12] | growth inhibition (GI) [13] | FIC [14] | growth inhibition (GI) [15] | Metabolic activity [16] | Metabolic activity [17] | Metabolic activity [18] | residual activity [19] | Metabolic activity at 20 µg/mL [20] | further results |
| --- | --- | --- | --- | --- | --- | --- | --- | --- | --- | --- | --- | --- | --- | --- | --- | --- | --- | --- | --- | --- | --- |
| CCOC(=O)CCn1nnc(-c2ccccc2)n1 | 71.14% | 97.37% | 99.52% | 52.64% | 99.08% | 62.2% | 99.71% | 40% | 54.82% | 71.92% | 67.66% | 80.61% | 99.34% | 5 | 99.59% | 100% | 90.68% | 100% | 90.2% | 57.3% | growth inhibition (GI) [21]: 99.72%; MIC [22]: 80 µg/mL |
| ClCCCn1nnnc1-c1ccccc1Cl | 79.69% | 89.73% | 99.73% | 73.98% | 98.94% | 60.65% | 99.79% | 53.2% | 74.1% | 77.27% | 73.79% | 81.5% | 99.29% | 5 | 99.74% | 100% | 0% | 100% | 0% | 67.8% | fold change (FC) [14]: 5; growth inhibition (GI) [21]: 99.86%; MIC [22]: 80 µg/mL |
| Cc1ccc(-c2nnn(CCCN3CCOCC3)n2)cc1 | 100% | 100% | 99.32% | 11.87% | 98.33% | 100% | 98.77% | 73.4% | 54.14% | 88.19% | 93.31% | 71.88% | 98.78% | 5 | 99.71% | 100% | 76.07% | 100% | 100% | 61.7% | growth inhibition (GI) [21]: 97.81%; MIC [22]: 20 µg/mL |

Source: ChEMBL document CHEMBL4145471, “New 1,5 and 2,5-disubstituted tetrazoles-dependent activity towards surface barrier of Candida albicans” (Eur J Med Chem, 2018)
